Data taken from PMC3842382 (Journal of medicinal chemistry, 2013).

Legend:
mice [1] = settings: cited from earlier work
mice [2] = test: Maximal electroshock seizure; assay type: in vivo; settings: Mus musculus, ip, read-out: MES ED50
mice [3] = test: iv Metrazol test; assay type: in vivo; settings: ip, 25 mg/kg and 81 mg/kg
[4] = system: Na+ currents in mouse CAD cells; test: Whole-cell patch-clamp electrophysiology of Na+ currents in CAD cells; assay type: cell-based
[5] = system: Na+ currents in rat embryonic cortical neurons; test: Whole-cell patch-clamp electrophysiology of Na+ currents in cortical neurons; assay type: cell-based; settings: 20 μM
Outline: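 Cortical neurons from embryonic day 19 rat cortices were cultured 7–10 days in vitro. Whole-cell voltage clamp was run at room temperature in external solution containing 100 mM NaCl, TEA-Cl, CdCl2, NiCl2 and 4-AP (HEPES, pH 7.3), with 20 μM test compound or 0.1% DMSO control. Slow inactivation was read as the fraction of current available at −50 mV. V1/2 and k came from Boltzmann fits to individual recordings, averaged as mean ± SEM.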

[6] = system: Na+ currents in mouse CAD cells; settings: cited from earlier work
mice [7] = settings: ip; cited from earlier work
rat = settings: oral; cited from earlier work

SMILES: COC[C@@H](NC(C)=O)C(=O)NCc1ccccc1 [Compound 1, Lacosamide]
- anticonvulsant activity in scMet model (mice [1]): did not display anticonvulsant activity

SMILES: Cl.NCc1ccc(-c2ccccc2)cc1 [Compound 2, (Biphenyl-4-yl)methylammonium Chloride]
- ED50 (mice [2]): 30 to 100 mg/kg

SMILES: Cl.NCc1ccc(-c2cccc(OC(F)(F)F)c2)cc1 [Compound 8, (3′-Trifluoromethoxybiphenyl-4-yl)methylammonium Chloride]
- seizure threshold vs control group (mice [3]): no statistical difference from the control group
- effect on Na+ channel steady-state activation [4]: did not affect
- effect on slopes of fast inactivation [4]: not affected
- frequency (use)-dependent inhibition of Na+ currents ([4]; 10 μM, 10 Hz): did not exhibit
- effect on steady-state activation (V1/2 and k) [5]: unchanged
- frequency (use)-dependent inhibition of Na+ currents [5]: did not exhibit
- extent of slow inactivation (fraction of current available at −50 mV) ([5]; vehicle DMSO 0.41): 0.17 ± 0.03
- change in slope values of fast inactivation ([5]; vs control): no commensurate significant changes
- hyperpolarizing shift of V1/2 of steady-state fast inactivation ([5]; vs control): ~15.7 mV

SMILES: NCc1ccc(OCc2cccc(F)c2)cc1 [Compound 22]
- effect on fast inactivation [6]: affected fast inactivation
- frequency (use)-dependent blockage of Na+ currents [6]: displayed frequency (use)-dependent blockage

SMILES: CCC1(c2ccccc2)C(=O)NC(=O)NC1=O [phenobarbital]
- MES ED50 (mice [7]): 22 [1.0] (15-23) mg/kg
- MES ED50 (rat): 9.1 [5.0] (7.6-12) mg/kg

SMILES: CCCC(CCC)C(=O)O [valproate]
- MES ED50 (mice [7]): 270 [0.25] (250-340) mg/kg
- MES ED50 (rat): 490 [0.5] (350-730) mg/kg
